System: PC3 xenografts
Experiment: PET imaging of PC3 xenografted Nu/Nu mice
Assay type: in vivo, mouse
Settings: 15 MBq injected, 20-minute scan
In short: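 Male Nu/Nu mice (4–6 weeks old) got s.c. PC3 cells (1 × 10^6 in PBS, shoulders) or LNCaP cells (2.5 × 10^6 in PBS/Matrigel 1:1, hips). Tumors grew ≥4 weeks to ≥5 mm. Under isoflurane, mice received i.v. 3.7–7.4 MBq 64Cu peptide or 15 MBq [18F]-FDG, on a heated bed. Scans ran 20 min on small-animal PET with 3D MLEM reconstruction. ROI activity was expressed per cm³ as % injected dose.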

OC[C@H]1OC(O)[C@H]([18F])[C@@H](O)[C@@H]1O (stereo partly drawn) [[^18F]-FDG, [^18F]-fluoro-2-deoxy-D-glucose]
PC3 tumor [18F]-FDG uptake (PET): faultless
